pEC50: −log10 of the molar value. Values after ≈ are worked out from the molar mass of the structure shown.
Columns and labels:
[1] = target: T1, Free fatty acid receptor 1 (Homo sapiens, UniProt O14842); experiment: Agonist activity at human FFA1 receptor expressed in human 1321N1 cells assessed as calcium mobilization by fluorescence spectrophotometry relative to 10 uM TUG-20; assay type: functional, cell-based
How it was run: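 Human FFA1 stably expressed in 1321N1 cells kept under G418 selection, 30000–40000 cells/well. After 24 h, washed in Krebs-HEPES pH 7.4 and loaded 1 h at 37 °C with 1.5 μM Oregon Green 488 BAPTA-1/AM. Compound injected at 10-fold concentration at 37 °C; fluorescence ex 485/em 520 nm over 50 × 0.4 s. Efficacy as % of maximal response to 10 μM TUG-20.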

[2] = target: T1, Free fatty acid receptor 1; experiment: Agonist activity at human FFA1 receptor expressed in human 1321N1 cells assessed as calcium mobilization by fluorescence spectrophotometry; assay type: functional, cell-based
[3] = Permeability across methotrexate treated human HT-29 cells assessed as compound recovery; assay type: ADME, cell-based; conditions: read-out: Activity
How it was run: (§1)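 HT29-MTX mucus-producing cells, passage 32, grown 23 days (TEER > 750 Ω cm²). Compound at 100 μM (10 mM DMSO stock diluted 1:100 in buffer). […] Non-permeated drug measured for recovery. Monolayer integrity checked by 20 μM carboxyfluorescein after 1 h and TEER.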

[4] = Apparent permeability across methotrexate treated human HT-29 cells; assay type: ADME, cell-based; how it was run: as §1
CYP1A2 = target: T2, CYP1A2 (Homo sapiens, UniProt P05177); experiment: Inhibition of CYP1A2 at 10 uM; assay type: ADME
T2 sequence (P05177 whole entry): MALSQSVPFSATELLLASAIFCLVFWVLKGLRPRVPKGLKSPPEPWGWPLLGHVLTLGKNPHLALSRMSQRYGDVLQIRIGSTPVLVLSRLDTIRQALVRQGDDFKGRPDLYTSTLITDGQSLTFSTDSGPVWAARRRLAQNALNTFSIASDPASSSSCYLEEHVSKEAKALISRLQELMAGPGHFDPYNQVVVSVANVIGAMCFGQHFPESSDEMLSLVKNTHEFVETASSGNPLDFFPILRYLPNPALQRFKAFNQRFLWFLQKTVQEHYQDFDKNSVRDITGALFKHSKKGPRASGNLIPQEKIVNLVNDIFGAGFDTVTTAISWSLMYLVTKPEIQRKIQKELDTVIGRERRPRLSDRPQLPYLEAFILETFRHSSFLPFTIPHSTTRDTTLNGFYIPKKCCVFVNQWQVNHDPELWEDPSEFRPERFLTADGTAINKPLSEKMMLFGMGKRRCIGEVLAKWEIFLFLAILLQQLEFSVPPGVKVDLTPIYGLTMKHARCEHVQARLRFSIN

Liver = experiment: Metabolic stability in human liver S9 fraction; assay type: ADME, subcellular
[5] = Octanol-phosphate buffer partition coefficient, log D of the compound at pH 7.4 by HPLC analysis; assay type: physicochemical
[6] = Inhibition of P-glycoprotein at 100 uM
How it was run: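 P-glycoprotein inhibition tested at 100 μM compound.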

CYP2C19 = CYP2C19 (Homo sapiens, UniProt P33261); experiment: Inhibition of CYP2C19 at 10 uM; assay type: ADME
[7] = Octanol-water partition coefficient, log D of the compound at pH 7.4 by HPLC analysis; assay type: physicochemical
How it was run: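 Distribution between n-octanol and water (PBS), pH 7.4, determined experimentally.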

[8] = Apparent permeability from apical to basolateral side of human Caco2/TC7 cells; assay type: ADME, cell-based; conditions: Caco-2
How it was run: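 Caco-2 TC7 monolayers, apical to basolateral transport at pH 6.5 apical/7.4 basolateral.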

[9] = Plasma protein binding in human; assay type: ADME, cell-free; conditions: read-out: PPB (converted)
[10] = Chemical stability of the compound in PBS at 37 degC for 12 days; assay type: physicochemical; conditions: read-out: Stability
How it was run: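 Stability followed in PBS at 37 °C over 12 days.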

[11] = Aqueous solubility of the compound in PBS at pH 7.4; assay type: physicochemical
How it was run: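 Solubility measured in PBS at pH 7.4.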

CYP2D6 = CYP2D6 (Homo sapiens, UniProt P10635); experiment: Inhibition of CYP2D6 at 10 uM; assay type: ADME
CYP3A4 = CYP3A4 (Homo sapiens, UniProt P08684); experiment: Inhibition of CYP3A4 at 10 uM; assay type: ADME
CYP2C9 = CYP2C9 (Homo sapiens, UniProt P11712); experiment: Inhibition of CYP2C9 at 10 uM; assay type: ADME
Sequence of CYP2C9 (P11712 whole entry): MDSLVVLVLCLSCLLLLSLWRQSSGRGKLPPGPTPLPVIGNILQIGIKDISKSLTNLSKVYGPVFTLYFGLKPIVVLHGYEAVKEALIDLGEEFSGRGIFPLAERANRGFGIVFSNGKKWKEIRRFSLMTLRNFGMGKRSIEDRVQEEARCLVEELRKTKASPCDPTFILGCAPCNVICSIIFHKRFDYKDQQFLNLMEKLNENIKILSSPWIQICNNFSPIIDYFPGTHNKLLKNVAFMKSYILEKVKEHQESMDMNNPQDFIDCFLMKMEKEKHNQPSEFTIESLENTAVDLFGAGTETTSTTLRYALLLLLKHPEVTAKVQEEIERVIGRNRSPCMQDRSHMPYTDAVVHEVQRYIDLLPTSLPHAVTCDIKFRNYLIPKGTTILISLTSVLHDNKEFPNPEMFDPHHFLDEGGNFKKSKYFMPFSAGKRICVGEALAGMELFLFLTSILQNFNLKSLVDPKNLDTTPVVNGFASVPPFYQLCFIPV

T1 sequence (O14842 whole entry): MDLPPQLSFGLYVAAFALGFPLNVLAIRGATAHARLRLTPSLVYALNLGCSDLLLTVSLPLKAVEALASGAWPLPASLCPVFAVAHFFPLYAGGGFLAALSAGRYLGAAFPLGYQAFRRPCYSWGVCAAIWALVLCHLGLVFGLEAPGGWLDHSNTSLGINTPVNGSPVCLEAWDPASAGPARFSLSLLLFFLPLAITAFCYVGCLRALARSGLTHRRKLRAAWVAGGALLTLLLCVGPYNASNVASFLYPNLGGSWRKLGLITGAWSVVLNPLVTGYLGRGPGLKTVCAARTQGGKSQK
Sequence of CYP3A4 (P08684 whole entry): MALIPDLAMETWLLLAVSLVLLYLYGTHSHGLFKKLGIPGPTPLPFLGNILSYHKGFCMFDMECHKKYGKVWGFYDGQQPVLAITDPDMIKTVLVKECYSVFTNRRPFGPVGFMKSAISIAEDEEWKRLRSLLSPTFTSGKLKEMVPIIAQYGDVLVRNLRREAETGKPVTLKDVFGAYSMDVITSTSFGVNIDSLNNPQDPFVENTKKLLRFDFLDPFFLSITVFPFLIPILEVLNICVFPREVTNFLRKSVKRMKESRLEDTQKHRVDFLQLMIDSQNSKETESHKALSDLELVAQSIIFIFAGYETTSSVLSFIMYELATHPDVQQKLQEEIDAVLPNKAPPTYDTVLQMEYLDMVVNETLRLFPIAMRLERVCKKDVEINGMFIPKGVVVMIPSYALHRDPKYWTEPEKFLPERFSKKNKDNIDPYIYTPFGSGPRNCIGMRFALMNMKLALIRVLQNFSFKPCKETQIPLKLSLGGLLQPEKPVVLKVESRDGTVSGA
Sequence of CYP2D6 (P10635 whole entry): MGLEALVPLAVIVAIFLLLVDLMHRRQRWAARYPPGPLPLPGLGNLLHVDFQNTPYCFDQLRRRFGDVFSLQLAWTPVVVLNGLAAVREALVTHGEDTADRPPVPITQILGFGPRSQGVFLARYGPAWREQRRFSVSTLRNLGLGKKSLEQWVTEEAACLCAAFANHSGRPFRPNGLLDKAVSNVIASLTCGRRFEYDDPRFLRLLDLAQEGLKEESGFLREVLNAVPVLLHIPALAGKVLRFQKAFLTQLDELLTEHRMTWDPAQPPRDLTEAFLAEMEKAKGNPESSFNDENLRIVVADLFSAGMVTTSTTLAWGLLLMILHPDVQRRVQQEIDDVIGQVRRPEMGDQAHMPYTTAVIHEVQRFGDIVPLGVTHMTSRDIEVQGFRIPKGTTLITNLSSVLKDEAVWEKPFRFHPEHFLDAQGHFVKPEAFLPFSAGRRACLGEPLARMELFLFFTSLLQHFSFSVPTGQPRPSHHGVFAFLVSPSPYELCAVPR
Sequence of CYP2C19 (P33261 whole entry): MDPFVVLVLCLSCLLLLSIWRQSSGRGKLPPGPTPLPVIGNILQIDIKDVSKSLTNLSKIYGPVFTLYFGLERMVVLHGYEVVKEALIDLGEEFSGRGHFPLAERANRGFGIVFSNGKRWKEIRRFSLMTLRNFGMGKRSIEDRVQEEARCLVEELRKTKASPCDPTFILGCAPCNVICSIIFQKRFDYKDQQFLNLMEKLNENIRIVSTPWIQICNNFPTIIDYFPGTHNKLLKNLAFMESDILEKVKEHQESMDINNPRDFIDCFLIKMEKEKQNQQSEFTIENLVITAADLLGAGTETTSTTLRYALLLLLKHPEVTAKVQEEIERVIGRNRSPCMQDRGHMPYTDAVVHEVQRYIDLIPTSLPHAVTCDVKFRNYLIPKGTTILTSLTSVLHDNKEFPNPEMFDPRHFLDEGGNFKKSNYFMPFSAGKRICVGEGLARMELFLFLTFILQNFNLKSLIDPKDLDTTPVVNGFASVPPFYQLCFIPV

SMILES	Efficacy [1] [%]	pEC50 [2]	also measured
Cc1c(C#Cc2ccc(CCC(=O)O)cc2)cc(Cl)nc1Cl	91	7.36	
Cc1c(C#Cc2ccc(CCC(=O)O)cc2)ccnc1F	101	6.92	
O=C(O)CCc1ccc(C#Cc2ccnc(F)c2)cc1	98	6.29	
C=CCc1c(C#Cc2ccc(CCC(=O)O)cc2)ccnc1Cl	97	6.50	
O=C(O)CCc1ccc(C#Cc2ccnc3cc(Cl)ccc23)cc1	125	7.10	
O=C(O)CCc1ccc(C#Cc2ccc(Cl)nc2)cc1	98	6.15	
O=C(O)CCc1ccc(C#Cc2cncs2)cc1	99	5.41	
Cc1cnc(Cl)nc1C#Cc1ccc(CCC(=O)O)cc1	121	5.37	
O=C(O)CCc1ccc(C#Cc2ccccn2)cc1	98	4.88	
CC(C(=O)O)c1cccc(C(=O)c2ccccc2)c1 (centres undefined) [KETOPROFEN]			recovery [3]: 80%; Papp [4]: 15.1 ×10⁻⁶ cm/s
O=C(O)CCc1ccc(C#Cc2cccnc2)cc1	96	5.22	
O=C(O)C1CC1c1ccc(C#Cc2cc(Cl)nc(Cl)c2)cc1 (racemic)	96		
Cc1c(C#Cc2ccc(CCC(=O)O)cc2)ccnc1Cl	101	6.87	
Cc1cnc(F)cc1C#Cc1ccc(CCC(=O)O)cc1	99	6.75	
O=C(O)CCc1ccc(C#Cc2ccnc(-c3ccccc3)c2)cc1	97	6.73	
O=C(O)CCc1ccc(C#Cc2cccnc2Cl)cc1	91	6.22	
O=C(O)CCc1ccc(C#Cc2ccnc(Cl)n2)cc1	131	5.04	
COc1nccc(C#Cc2ccc(CCC(=O)O)cc2)n1	109	5.02	
O=C(O)CCc1ccc(C#Cc2ccnc(Cl)c2Cc2ccccc2)cc1	101	6.10	
Cc1cnc(F)c(C#Cc2ccc(CCC(=O)O)cc2)c1	98	6.18	
COc1cc(C#Cc2ccc(CCC(=O)O)cc2)ccn1	98	6.28	
O=C(O)CCc1ccc(C#Cc2ccnc(Cl)c2)cc1	94	6.53	

Second part, led by results:

Efficacy [1] [%]	pEC50 [2]	SMILES	also measured
110	5.56	Cc1cc(C#Cc2ccc(CCC(=O)O)cc2)nc(Cl)n1	
100	5.39	O=C(O)CCc1ccc(C#Cc2ccncc2)cc1	
92	5.97	Cc1ccccc1-c1cc(C#Cc2ccc(CCC(=O)O)cc2)ccn1	
102	7.34	Cc1ccccc1C#Cc1ccc(CCC(=O)O)cc1	inhibition at 10 µM (CYP1A2): -8%; Stability (Liver): 26%; logD [5]: 2.34; inhibition [6]: 6.6%; inhibition at 10 µM (CYP2C19): -1%; logD [7]: 2.34; Papp A→B [8]: 87 ×10⁻⁶ cm/s; fraction unbound [9]: 0.023; remaining at 288 h [10]: 99.9%; solubility [11]: 174 µM (≈ 46 µg/mL); inhibition at 10 µM (CYP2D6): 0%; inhibition at 10 µM (CYP3A4): -4%; inhibition at 10 µM (CYP2C9): -25%
97	6.60	O=C(O)CCc1ccc(C#Cc2cccs2)cc1	
94	6.32	O=C(O)CCc1ccc(C#Cc2ccnc(Oc3ccccc3)c2)cc1	
87		O=C(O)CCc1ccc(C#Cc2ncccc2[N+](=O)[O-])cc1	
102		Cc1cc(C#Cc2ccc(CCC(=O)O)cc2)ccn1	
100	7.12	Cc1ccsc1C#Cc1ccc(CCC(=O)O)cc1	
108	5.21	Cc1cccc(C#Cc2ccc(CCC(=O)O)cc2)n1	

Source: ChEMBL document CHEMBL1828561, “Identification of a potent and selective free fatty acid receptor 1 (FFA1/GPR40) agonist with favorable physicochemical and in vitro ADME properties” (J Med Chem, 2011)
